Results published in ChEMBL document CHEMBL3232782, “1,2,3,4,8,9,10,11-octahydrobenzo[j]phenanthridine-7,12-diones as new leads against Mycobacterium tuberculosis” (J Med Chem, 2014).

Legend:
Type in all cases: functional
[1] = system: Mycobacterium tuberculosis; experiment: Antimycobacterial activity against multidrug-resistant Mycobacterium tuberculosis LAM-1 assessed as bacterial growth index at 2.5 uM measured on day 6 by BACTEC MGIT 960TB method relative to control
In short: (§1)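 MDR LAM-1, resistant to INH, RIF, rifabutin and prothionamide, was precultured in BACTEC MGIT vials to GI 300. It was inoculated with compound dilutions made from 1 mg/mL DMSO stocks in 7H9-OADC. Growth index was recorded daily. Day-6 GI was compared with an untreated culture diluted 100-fold (C/100) to set the critical 99% inhibitory concentration. Controls: INH 0.1 μM; moxifloxacin 1.14 μM.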

[2] = system: Mycobacterium tuberculosis; experiment: Antimycobacterial activity against multidrug-resistant Mycobacterium tuberculosis LAM-1 assessed as bacterial growth index at 0.50 uM measured on day 6 by BACTEC MGIT 960TB method relative to control; in short: as §1
[3] = system: Mycobacterium tuberculosis; experiment: Antimycobacterial activity against multidrug-resistant Mycobacterium tuberculosis LAM-1 assessed as bacterial growth index at 0.25 uM measured on day 6 by BACTEC MGIT 960TB method relative to control; in short: as §1

Row | Compound | Growth_index [1] | Growth_index [2] | Growth_index [3]
1 | CC(C)(C)C1CCc2ncc3c(c2C1)C(=O)C1=C(C3=O)C2CCC1C2 (stereo unspecified) | 537 | 1982 | –
2 | CCOC(=O)C1CCc2ncc3c(c2C1)C(=O)C1=C(C3=O)C2CCC1C2 (stereo unspecified) | – | 367 | 1970
3 | CCOC(=O)C1CCc2ncc3c(c2C1)C(=O)C1=C(C3=O)C2CCC1CC2 (stereo unspecified) | – | 638 | 2382
